Results: ChEMBL document CHEMBL4196196, “Phosphonamidate Prodrugs of a Butyrophilin Ligand Display Plasma Stability and Potent Vγ9 Vδ2 T Cell Stimulation” (J Med Chem, 2018)
The source made the active and inactive calls. The calls are words filed in the database; no cut-off is given here.

How the values were obtained:
[1] = molecular target: T1, Butyrophilin subfamily 3 member A1 (Homo sapiens, UniProt O00481); test: Binding affinity to BTN3A1 in human Vgamma9 Vdelta2 T cells mixed with human K562 cells pretreated with compound for 4 hrs assessed as INF-gamma production measured after 20 hrs by ELISA
Method in brief: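 K562 target cells loaded with compound for 4 h, then washed. They were co-cultured with Vγ9Vδ2 T cells purified by negative selection, at 3:1 effector:target. After 20 h, supernatant interferon γ was measured by ELISA. EC₅₀ reported with 95% CI. Three independent experiments using ≥2 donors.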
Target sequence in this assay (O00481 whole entry): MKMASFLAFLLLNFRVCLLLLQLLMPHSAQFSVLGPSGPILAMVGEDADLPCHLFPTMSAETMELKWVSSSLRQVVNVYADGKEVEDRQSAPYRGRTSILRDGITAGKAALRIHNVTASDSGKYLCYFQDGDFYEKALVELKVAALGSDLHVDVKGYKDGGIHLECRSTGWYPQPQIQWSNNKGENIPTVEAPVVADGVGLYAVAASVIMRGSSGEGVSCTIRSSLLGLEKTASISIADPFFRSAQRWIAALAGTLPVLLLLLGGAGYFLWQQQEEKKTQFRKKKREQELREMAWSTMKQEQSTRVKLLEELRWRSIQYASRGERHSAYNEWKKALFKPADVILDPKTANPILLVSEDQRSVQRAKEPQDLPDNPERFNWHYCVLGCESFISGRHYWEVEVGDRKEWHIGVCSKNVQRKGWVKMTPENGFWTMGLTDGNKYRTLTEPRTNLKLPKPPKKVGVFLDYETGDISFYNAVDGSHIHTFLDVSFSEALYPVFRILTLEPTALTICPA

[2] = molecular target: T1, Butyrophilin subfamily 3 member A1; test: Binding affinity to BTN3A1 in human PBMC assessed as stimulation of Vgamma9 Vdelta2 T cells at 100 nM incubated for 3 days and measured after 11 days post compound removal by flow cytometry relative to sodium (E)-5-hydroxy-4-methylpent-3-enylphosphonate
Target sequence in this assay (O00481 30-513 limits assumed): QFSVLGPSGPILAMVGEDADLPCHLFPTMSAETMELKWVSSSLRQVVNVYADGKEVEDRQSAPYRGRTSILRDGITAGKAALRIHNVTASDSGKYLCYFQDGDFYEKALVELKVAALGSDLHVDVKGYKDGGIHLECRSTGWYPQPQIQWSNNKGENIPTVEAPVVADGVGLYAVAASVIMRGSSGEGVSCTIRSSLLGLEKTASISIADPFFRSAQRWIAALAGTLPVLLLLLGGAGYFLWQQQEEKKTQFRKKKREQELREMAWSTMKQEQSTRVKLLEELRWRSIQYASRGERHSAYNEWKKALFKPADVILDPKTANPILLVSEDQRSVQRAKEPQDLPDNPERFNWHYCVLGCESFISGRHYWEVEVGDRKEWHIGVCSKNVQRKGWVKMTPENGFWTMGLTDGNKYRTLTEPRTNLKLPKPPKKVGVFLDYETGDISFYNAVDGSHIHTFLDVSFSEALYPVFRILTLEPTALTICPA

[3] = molecular target: T1, Butyrophilin subfamily 3 member A1; test: Binding affinity to BTN3A1 in human PBMC assessed as stimulation of Vgamma9 Vdelta2 T cells at 100 nM incubated for 3 days and measured after 11 days post compound removal by flow cytometry
Method in brief: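 Human PBMC exposed to compound at 100 nM for 3 days, then left to proliferate 11 days before counting Vγ9Vδ2 T cells. […] Negative control was cells with interleukin 2 and no compound. Data from 3 independent experiments.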
Target sequence in this assay (O00481 30-513 limits assumed): as above

[4] = Stability in 50% pooled human plasma assessed as half life at 100 uM by LC-MS method; assay type: ADME, cell-free
Method in brief: (§1)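 Compound at 100 µM final in pooled human plasma diluted to 50% with PBS, pH 7.5. Analysed by positive-mode LC-MS on C18 with a water/acetonitrile gradient from 25 to 80% over 9 min. Fraction remaining came from peak integration, and half-life was calculated from it. Each point run 2–4 times.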

[5] = molecular target: T1, Butyrophilin subfamily 3 member A1; test: Binding affinity to BTN3A1 in human PBMC assessed as stimulation of Vgamma9 Vdelta2 T cells at 100 nM incubated for 3 days and measured after 11 days post compound removal by flow cytometry relative to (E)-dimethyl 5-hydroxy-4-methylpent-3-enylphosphonate
Target sequence in this assay (O00481 30-513 limits assumed): as above

[6] = Half life in human plasma; assay type: ADME, cell-free
Method in brief: as §1, with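 “7.5. Incubated for various times, including 2 and 24 h, then extracted with acetonitrile and centrifuged.” for “7.5.”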

K562 = test: Cytotoxicity in human K562 cells assessed as reduction in cell viability incubated for 72 hrs by cell-QB reagent based assay; conditions: K562, 72 h
Method in brief: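 K562 cells seeded at 0.5 × 10⁴ per well in RPMI and exposed to a range of compound concentrations, up to 100 µM, for 72 h. Cell-QB reagent was added for the final 2 h and read by fluorescence. Viability was expressed as % of untreated cells after subtracting a media-only blank. Three independent experiments.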

[7] = Stability in 50% pooled human plasma assessed as compound hydrolysis at 100 uM after 2 hrs by LC-MS method relative to control; assay type: ADME, cell-free; conditions: read-out: Drug degradation
Method in brief: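 Compound at 100 µM final in pooled human plasma diluted to 50% with PBS, pH 7.5. Sampled at 2 h (also 24 h), then extracted into acetonitrile and debris spun down. Analysed by positive-mode LC-MS on C18 with a 25→80% acetonitrile gradient over 9 min. Fraction remaining from peak integration; 2–4 independent runs.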

Row | SMILES | EC50 [1] [nM] | Ratio EC50 [2] | Activity [3] | t1/2 [4] [h] | Ratio EC50 [5] | half-life [6] [h] | IC50 (K562) [nM] | metabolised at 2 h, 100 µM [7] [%]
1 | CCOC(=O)CNP(=O)(CC/C=C(\C)CO)Oc1cccc2ccccc12 (stereo unspecified) | 62 | 11000 | Active | > 24 | 15 | – | – | –
2 | COc1ccc2cc(C(=O)OCOP(=O)(CC/C=C(\C)CO)OC)c(=O)oc2c1 (stereo unspecified) | – | – | – | – | – | 6 to 8 | – | –
3 | COC(=O)CNP(=O)(CC/C=C(\C)CO)Oc1cccc2ccccc12 (stereo unspecified) | 130 | 9100 | Active | > 24 | 12 | – | 40000 | –
4 | C/C(=C\CCP(=O)(NCC(=O)OC(C)C)Oc1ccc2ccccc2c1)CO (stereo unspecified) | 210 | 4900 | Active | > 24 | 6.6 | – | > 100000 | –
5 | Oc1cccc2ccccc12 [1-NAPHTHOL] | – | – | – | – | – | – | > 100000 | –
6 | Oc1ccc2ccccc2c1 [BETANAPHTHOL] | – | – | – | – | – | – | > 100000 | –
7 | CCOC(=O)CNP(=O)(CC/C=C(\C)CO)Oc1ccc2ccccc2c1 (stereo unspecified) | 93 | 7500 | Active | > 24 | 10 | – | – | –
8 | C/C(=C\CCP(=O)(OCOC(=O)C(C)(C)C)OCOC(=O)C(C)(C)C)CO | – | – | Active | 8.4 | – | – | – | > 95
9 | C/C(=C\CCP(=O)(NCC(=O)OC(C)C)Oc1ccccc1)CO (stereo unspecified) | 740 | 3600 | Active | > 24 | 4.9 | – | – | –
10 | C/C(=C\CCP(=O)(NCC(=O)OC(C)C)Oc1cccc2ccccc12)CO (stereo unspecified) | 290 | 12000 | Active | > 24 | 16 | – | > 100000 | –
11 | COC(=O)CNP(=O)(CC/C=C(\C)CO)Oc1ccc2ccccc2c1 (stereo unspecified) | 120 | 6900 | Active | > 24 | 9.3 | – | > 100000 | –
12 | C/C(=C\COP(=O)(O)OP(=O)(O)O)CO | – | – | Active | – | – | – | – | –
13 | Oc1ccccc1 [PHENOL] | – | – | – | – | – | – | > 100000 | –
14 | CCOC(=O)CNP(=O)(CC/C=C(\C)CO)Oc1ccccc1 (stereo unspecified) | 170 | – | Active | – | – | – | > 100000 | –
15 | COC(=O)CNP(=O)(CC/C=C(\C)CO)Oc1ccccc1 (stereo unspecified) | 460 | 2700 | Active | > 24 | 3.6 | – | > 100000 | –
